Screens: PubChem, Johns Hopkins Ion Channel Center
TRPC6 activator: activates the mouse TRPC6 cation channel. actives 0.13% (n = 310,000). Q61143. B-score at 10 µM. HEK293-TRPC6 membrane potential dye fluorescence; stronger effect = higher value;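 active means B-score of the integrated fluorescence ratio above library mean plus 3 SD, and starting fluorescence ratio within library mean plus 5 SD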;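 further: higher score means more depolarization so channel activation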
Kir21 inh: inhibitors of mouse Kir2.1 inward-rectifier potassium channel; actives 0.85% (n = 310,000); B-score at 10 µM; HEK293-Kir2.1, FluxOR thallium flux fluorescence; stronger effect = lower value; AID 1672;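 active means fluorescence ratio B-score at or below minus 3 SD of library scores, with starting-brightness B-score within 2 SD, cut at about -4.2 in these data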;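 further: channel flux triggered by added potassium and thallium sulfate stimulus; B-score of peak minus minimum fluorescence over baseline after thallium stimulus; more negative B-score means stronger Kir2.1 block with less thallium influx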
Target sequence (P35561 whole entry, looked up): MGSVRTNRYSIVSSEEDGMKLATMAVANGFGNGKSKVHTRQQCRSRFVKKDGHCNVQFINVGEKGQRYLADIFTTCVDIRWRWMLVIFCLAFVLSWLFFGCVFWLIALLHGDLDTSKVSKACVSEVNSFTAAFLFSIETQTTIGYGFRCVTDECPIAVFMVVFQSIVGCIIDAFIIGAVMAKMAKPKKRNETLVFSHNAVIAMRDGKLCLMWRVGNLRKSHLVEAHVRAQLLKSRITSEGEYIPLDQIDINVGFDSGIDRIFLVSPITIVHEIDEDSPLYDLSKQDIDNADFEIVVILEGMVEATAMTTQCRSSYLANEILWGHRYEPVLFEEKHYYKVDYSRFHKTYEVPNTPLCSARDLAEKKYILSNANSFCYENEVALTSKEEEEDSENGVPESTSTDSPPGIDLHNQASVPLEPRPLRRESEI
TRPC4 inh: TRPC4 (mouse) channel inhibition; Q9QUQ5; HEK293 TRPC4beta/mu-opioid, DAMGO-evoked Fluo4 calcium flux; stronger effect = lower value; B-score at 10 µM; actives 0.39% (n = 300,000);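 active means B-score over 3 SD under the library average, no early fluorescence shift, positive overall ratio signal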
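test system = HEK293 cells with stable TRPC4beta plus mu-opioid receptor expression | detection = Fluo4 Ca2+ flux fluorescence | read-out = integrated fluorescence ratio relative to baseline, converted to per-well B score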
TRPC6 inh: inhibitors of mouse TRPC6 channel; Q61143; HEK293-TRPC6, membrane potential dye, ACh-evoked depolarization; stronger effect = lower value; B-score at 10 µM; actives 1.1% (n = 310,000);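 active means B-score under library mean minus 3 SD, initial fluorescence not abnormally high, positive integrated signal ratio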;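 further: B-score derived from integrated fluorescence ratio over the kinetic read; more negative B-score means stronger inhibition of depolarization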
TRPC4 act: TRPC4 (mouse) channel activation; Q9QUQ5; HEK293 TRPC4beta/mu-opioid, Fluo4 calcium fluorescence; stronger effect = higher value; B-score at 10 µM; actives 0.49% (n = 310,000);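 active means B-score above 5 SD of library B-scores, and initial fluorescence ratio not above library mean plus 5 SD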;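 further: positive B-score marks a calcium rise read as TRPC4 activation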
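Assay system: HEK293 stable line with TRPC4beta plus mu-opioid receptor; schedule: 45 min room-temperature Fluo4 loading, 110 s read; technique: kinetic Fluo4 calcium fluorescence; evaluation: integrated baseline-normalised fluorescence ratio, converted to per-well B score; controls: buffer (low) and maximal DAMGO (high)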
TRPC4 potent: allosterically enhances the mouse TRPC4 cation channel | HEK293 TRPC4beta/mu-opioid, DAMGO EC20, Fluo-4 Ca2+ flux; stronger effect = higher value | actives 0.42% (n = 310,000) | AID 2227 | B-score at 10 µM | Q9QUQ5;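 active means B-score of calcium response area above 5 SD of library B-scores, with initial fluorescence ratio within 5 SD of library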
Numbers stand for hits. An excerpt weighted towards active compounds, which were near 2.9% of everything screened.

Results for CCOc1ccccc1CNC(=O)CCc1cn(CC)c2ccccc12 ?
TRPC6 activator: inactive; Kir21 inh: -5.9; TRPC4 inh: inactive; TRPC6 inh: inactive; TRPC4 act: inactive; TRPC4 potent: inactive

What do the screens show for `COc1ccc(S(=O)(=O)Nc2cc(S(=O)(=O)c3ccccc3)c(O)cc2C)cc1`?
TRPC6 activator: inactive; Kir21 inh: inactive; TRPC4 inh: inactive; TRPC6 inh: inactive; TRPC4 act: inactive; TRPC4 potent: inactive

What do the screens show for `COc1ccccc1NC(=O)CN1CC(=O)Nc2ccccc21`?
TRPC6 activator: inactive; Kir21 inh: inactive; TRPC4 inh: inactive; TRPC6 inh: inactive; TRPC4 act: inactive; TRPC4 potent: inactive

What do the screens show for `COc1cc(/C=C2/S/C(=N/S(=O)(=O)c3ccccc3)NC2=O)c([N+](=O)[O-])cc1OC`?
TRPC6 activator: inactive; Kir21 inh: inactive; TRPC4 inh: inactive; TRPC6 inh: inactive; TRPC4 act: inactive; TRPC4 potent: inactive

What do the screens show for `O=C(CSc1nnc2ccc(-c3ccccn3)nn12)Nc1ccccc1F`?
TRPC6 activator: inactive; Kir21 inh: inactive; TRPC4 inh: inactive; TRPC6 inh: inactive; TRPC4 act: inactive; TRPC4 potent: inactive

How did Cc1ccccc1N1CC(O)(c2cccs2)[N+]2=C1CCCC2 (stereo not given) do in these assays?
TRPC6 activator: inactive; Kir21 inh: inactive; TRPC4 inh: -9; TRPC6 inh: inactive; TRPC4 act: inactive; TRPC4 potent: inactive

What do the screens show for `O=C(CC(C(=O)NCc1ccccc1)c1nc2ccccc2c(=O)[nH]1)NCc1ccccc1` (stereo not given)?
TRPC6 activator: inactive; Kir21 inh: inactive; TRPC4 inh: inactive; TRPC6 inh: inactive; TRPC4 act: inactive; TRPC4 potent: inactive

Results for CN(C)c1ccc(C(C#N)c2ccccc2)nn1 (stereo not given) ?
TRPC6 activator: inactive; Kir21 inh: inactive; TRPC4 inh: inactive; TRPC6 inh: inactive; TRPC4 act: inactive; TRPC4 potent: inactive

What do the screens show for `O=C(Cc1ccccc1)c1c[nH]c(C(=O)NCCCN2CCOCC2)c1`?
TRPC6 activator: inactive; Kir21 inh: inactive; TRPC4 inh: inactive; TRPC6 inh: inactive; TRPC4 act: inactive; TRPC4 potent: inactive

What do the screens show for `CN(C)CC/C=C1/c2ccc(F)cc2Sc2ccc(Cl)cc21`?
TRPC6 activator: inactive; Kir21 inh: -6.86; TRPC4 inh: inactive; TRPC6 inh: -5.84; TRPC4 act: inactive; TRPC4 potent: inactive

What do the screens show for `COc1ccc(-c2nc(-c3cccs3)c(-c3cccs3)[nH]2)cc1O`?
TRPC6 activator: inactive; Kir21 inh: -5.58; TRPC4 inh: inactive; TRPC6 inh: inactive; TRPC4 act: inactive; TRPC4 potent: inactive

Results for O=C(Oc1ccc(/C=N/O)cc1)c1ccccc1 ?
TRPC6 activator: inactive; Kir21 inh: -5.6; TRPC4 inh: inactive; TRPC6 inh: inactive; TRPC4 act: inactive; TRPC4 potent: inactive

How did CCCS(=O)(=O)c1c(S(=O)(=O)CCC)c2ccc(C(N)=O)cn2c1C(=O)c1ccc(F)cc1 do in these assays?
TRPC6 activator: inactive; Kir21 inh: inactive; TRPC4 inh: inactive; TRPC6 inh: inactive; TRPC4 act: inactive; TRPC4 potent: inactive

What do the screens show for `O=C(Nc1ccc(N2CCCC2)cc1)c1ccc(Br)o1`?
TRPC6 activator: inactive; Kir21 inh: inactive; TRPC4 inh: inactive; TRPC6 inh: inactive; TRPC4 act: inactive; TRPC4 potent: inactive

How did C=CCc1ccccc1OCCCCN1CCCC1 do in these assays?
TRPC6 activator: inactive; Kir21 inh: inactive; TRPC4 inh: inactive; TRPC6 inh: inactive; TRPC4 act: inactive; TRPC4 potent: inactive

Results for CSc1ccc2nnc(-c3cccc(F)c3)n2n1 ?
TRPC6 activator: inactive; Kir21 inh: inactive; TRPC4 inh: inactive; TRPC6 inh: inactive; TRPC4 act: inactive; TRPC4 potent: 21

How did Cc1csc(NC(=O)CSC2=NS(=O)(=O)c3ccccc3N2)n1 do in these assays?
TRPC6 activator: inactive; Kir21 inh: inactive; TRPC4 inh: inactive; TRPC6 inh: inactive; TRPC4 act: inactive; TRPC4 potent: inactive

What do the screens show for `CC(C)c1cc(C(=O)N2CCCC(C(=O)c3ccc4ccccc4c3)C2)on1` (stereo not given)?
TRPC6 activator: inactive; Kir21 inh: inactive; TRPC4 inh: inactive; TRPC6 inh: inactive; TRPC4 act: inactive; TRPC4 potent: inactive
